Source: publication PMC12749539 (Scientific Reports, 2025)

Key:
[1] = CC50 cytotoxicity in uninfected Vero cells; format: cell-based; details: African green monkey
Summary of the method: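 Vero CCL-81 cells in DMEM with 10% FBS were seeded at 1.2 × 10⁶ cells per plate one day ahead. Uninfected monolayers were exposed to serial dilutions of test compound in DMEM (50–0.2 µM) for 6 days at 37 °C and 5% CO2. Viability was read by crystal violet staining. CC50 came from four-parameter logistic nonlinear regression of triplicate data, with 95% CIs from log-transformed estimates.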

[2] = system: Zika virus (ZIKV) MR766 strain; test: EC50 dose-response in ZIKV-infected Vero cells; format: cell-based; details: CC50/EC50, Vero cells
Summary of the method: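 Vero CCL-81 monolayers were seeded at 1.2 × 10⁶ cells per plate one day before. Serial dilutions of test compound in DMEM (methods: 50–0.2 µM; legend: 0.2–100 µM) were added together with ZIKV MR766 at 100 TCID50/mL. Plates were held 6 days at 37 °C and 5% CO2, with virus and cell controls. Crystal violet read viability. EC50 came from four-parameter logistic fit of triplicate data. SI = CC50/EC50.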

[3] = system: ZIKV; details: read-out: previously reported EC50; anti-ZIKV; cited from earlier work

SMILES | CC50 at 6 days [1] [µM] | selectivity index (SI) [2] | EC50 [3] [µM]
CCCCC(CC)COC(=O)CC(C(=O)OCC(CC)CCCC)S(=O)(=O)O (stereo not drawn) [Docusate Sodium] | 8.19 | 3.49 | –
COC1=C[C@]23CCCN2CCc2cc4c(cc2[C@@H]3[C@@H]1O)OCO4 [Cephalotaxine] | – | – | 40
